# How the values were obtained:
# wild type HIV-1 RT [1] = molecular target: T1, wild type HIV-1 RT (Human immunodeficiency virus type 1 group M subtype B, UniProt P03366); assay: Steady-state kinetics of polymerization, wild-type enzyme; assay type: biochemical; conditions: WT, 25°C
# HIV-1 RT Q91N+M184V [2] = molecular target: T2, HIV-1 RT Q91N+M184V (Human immunodeficiency virus type 1 group M subtype B, UniProt P03366, M783V/Q690N); assay: Steady-state kinetics of polymerization, Q91N+M184V mutant; assay type: biochemical; conditions: 25°C
# Outline: (§1)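 Run at 25 °C with 40 nM mutant RT and 100 nM poly rA.dT18 or poly rC.dG18, each prepared by annealing equimolar template and primer at 20 μM. Buffer was 50 mM Tris-HCl pH 7.5, 2 mM MgCl2, 1 mM DTT and 100 μg/mL BSA. Complementary dTTP or dGTP was varied, with [3H]dTTP specific activity set using unlabeled dTTP. Reactions were started with MgCl2 and stopped with ice-cold 5% TCA at set times, then filtered and scintillation-counted. Km and Vmax came from Eadie-Hofstee plots of initial velocities; kcat = Vmax/[E].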
# HIV-1 RT Q91A [3] = molecular target: T3, HIV-1 RT Q91A (Human immunodeficiency virus type 1 group M subtype B, UniProt P03366, Q690A); assay: Steady-state kinetics of polymerization, Q91A mutant; assay type: biochemical; conditions: Q91A, 25°C
# HIV-1 RT Q91A [4] = assay: as above; assay type: biochemical, human immunodeficiency virus type 1; conditions: Q91A vs wild type; poly-rA.dT18 template, dTTP
# HIV-1 RT Q91A+M184V [5] = molecular target: T4, HIV-1 RT Q91A+M184V (Human immunodeficiency virus type 1 group M subtype B, UniProt P03366, M783V/Q690A); assay: Steady-state kinetics of polymerization, Q91A+M184V mutant; assay type: biochemical; conditions: Q91A+M184V, 25°C
# HIV-1 RT Q91A+M184V [6] = assay: as above; assay type: biochemical, human immunodeficiency virus type 1; conditions: Q91A/M184V vs wild type; poly-rA.dT18 template, dTTP
# HIV-1 RT Q91N [7] = molecular target: T5, HIV-1 RT Q91N (Human immunodeficiency virus type 1 group M subtype B, UniProt P03366, Q690N); assay: Steady-state kinetics of polymerization, Q91N mutant; assay type: biochemical
# Outline: as §1
# HIV-1 RT M184V [8] = molecular target: T6, HIV-1 RT M184V (Human immunodeficiency virus type 1 group M subtype B, UniProt P03366, M783V); assay: Steady-state kinetics of polymerization, M184V mutant; assay type: biochemical; conditions: 25°C
# HIV-1 RT Q91N+M184V [9] = molecular target: T2, HIV-1 RT Q91N+M184V; assay: Inhibition of reverse transcription by ddNTP inhibitors, Q91N+M184V mutant; assay type: biochemical; conditions: for Ki: 37 °C 3 min; for IC50: IC50=Ki(1+[S]/Km)
# Outline: (§2)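 Recombinant heterodimeric HIV-1 RT (p66 with N-terminally His-tagged p51), mutation present in both subunits, used at 10 nM. The enzyme was preincubated with 100 nM poly rA.dT18 or poly rC-dG18 for 2 min at 25 °C. Synthesis was started with Mg-complexed 10 μM [3H]dTTP or dGTP (1 μCi per assay) plus varied ddTTP or ddGTP, then run 3 min at 37 °C. Reactions were stopped with cold 5% TCA/5 mM PPi, collected on GF/B filters and counted by scintillation. Ki came from percent inhibition using the competitive-inhibitor equation; IC50 = Ki(1+[S]/Km). Three independent experiments.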
# HIV-1 RT M184V [10] = molecular target: T6, HIV-1 RT M184V; assay: Inhibition of reverse transcription by ddNTP inhibitors, M184V mutant; assay type: biochemical; conditions: for Ki: 37 °C 3 min; for IC50: IC50=Ki(1+[S]/Km)
# HIV-1 RT Q91N [11] = molecular target: T5, HIV-1 RT Q91N; assay: Inhibition of reverse transcription by ddNTP inhibitors, Q91N mutant; assay type: biochemical; conditions: for Ki: 37 °C 3 min; for IC50: IC50=Ki(1+[S]/Km)
# Outline: as §2
# wild type HIV-1 RT [12] = molecular target: T1, wild type HIV-1 RT; assay: Inhibition of reverse transcription by ddNTP inhibitors, wild-type enzyme; assay type: biochemical; conditions: WT; for Ki: 37 °C 3 min; for IC50: IC50=Ki(1+[S]/Km)
# HIV-1 RT Q91A+M184V [13] = molecular target: T4, HIV-1 RT Q91A+M184V; assay: Inhibition of reverse transcription by ddNTP inhibitors, Q91A+M184V mutant; assay type: biochemical; conditions: for Ki: 37 °C 3 min; for IC50: IC50=Ki(1+[S]/Km)
# HIV-1 RT Q91A [14] = molecular target: T3, HIV-1 RT Q91A; assay: Inhibition of reverse transcription by ddNTP inhibitors, Q91A mutant; assay type: biochemical; conditions: for Ki: 37 °C 3 min; for IC50: IC50=Ki(1+[S]/Km)
# [15] = Poly rA.dT18 template-primer, dTTP substrate
# [16] = Poly rC.dG18 template-primer, dGTP substrate
# [17] = poly rA.dT18 100 nM, dTTP 10 μM
# [18] = poly rC-dG18 100 nM, dGTP 10 μM
smiles,measurement,setting,value
Cc1cn([C@H]2C[C@H](O)[C@@H](COP(=O)(O)OP(=O)(O)OP(=O)(O)O)O2)c(=O)[nH]c1=O [dTTP],KmdTTP,wild type HIV-1 RT [1]; Poly rA.dT18 template-primer,3.0 ± 1.1 µM
same,Kcat,wild type HIV-1 RT [1]; [15],0.39 ± 0.6 s⁻¹
same,KmdTTP,HIV-1 RT Q91N+M184V [2]; Poly rA.dT18 template-primer,5.0 ± 1.0 µM
same,Kcat,HIV-1 RT Q91N+M184V [2]; [15],0.27 ± 0.11 s⁻¹
same,KmdTTP,HIV-1 RT Q91A [3]; Poly rA.dT18 template-primer,30.0 ± 3.5 µM
same,Kcat,HIV-1 RT Q91A [3]; [15],0.10 ± 0.03 s⁻¹
same,decrease in the catalytic efficiency,HIV-1 RT Q91A [4],21 fold
same,KmdTTP,HIV-1 RT Q91A+M184V [5]; Poly rA.dT18 template-primer,37.0 ± 4.0 µM
same,Kcat,HIV-1 RT Q91A+M184V [5]; [15],0.23 ± 0.07 s⁻¹
same,decrease in the catalytic efficiency,HIV-1 RT Q91A+M184V [6],43 fold
same,KmdTTP,"HIV-1 RT Q91N [7]; Q91N, Poly rA.dT18 template-primer, 25°C",7.0 ± 1.5 µM
same,Kcat,"HIV-1 RT Q91N [7]; Q91N, Poly rA.dT18 template-primer, dTTP substrate, 25°C",0.25 ± 0.08 s⁻¹
same,KmdTTP,HIV-1 RT M184V [8]; Poly rA.dT18 template-primer,3.5 ± 1.2 µM
same,Kcat,HIV-1 RT M184V [8]; [15],0.53 ± 0.12 s⁻¹
Nc1nc2c(ncn2[C@H]2C[C@H](O)[C@@H](COP(=O)(O)OP(=O)(O)OP(=O)(O)O)O2)c(=O)[nH]1 [dGTP],KmdGTP,wild type HIV-1 RT [1]; Poly rC.dG18 template-primer,6.0 ± 1.4 µM
same,Kcat,wild type HIV-1 RT [1]; [16],0.15 ± 0.019 s⁻¹
same,KmdGTP,HIV-1 RT Q91N+M184V [2]; Poly rC.dG18 template-primer,8.0 ± 1.8 µM
same,Kcat,HIV-1 RT Q91N+M184V [2]; [16],0.04 ± 0.012 s⁻¹
same,KmdGTP,HIV-1 RT Q91A [3]; Poly rC.dG18 template-primer,25.0 ± 4.0 µM
same,Kcat,HIV-1 RT Q91A [3]; [16],0.02 ± 0.006 s⁻¹
same,KmdGTP,HIV-1 RT Q91A+M184V [5]; Poly rC.dG18 template-primer,57.0 ± 5.0 µM
same,Kcat,HIV-1 RT Q91A+M184V [5]; [16],0.06 ± 0.010 s⁻¹
same,decrease in catalytic efficiency,"HIV-1 RT Q91N [7]; Q91N vs wild type, poly rC template, range given jointly for Q91N and Q91N/M184V",5–10 fold
same,KmdGTP,"HIV-1 RT Q91N [7]; Q91N, Poly rC.dG18 template-primer, 25°C",8.0 ± 2.1 µM
same,Kcat,"HIV-1 RT Q91N [7]; Q91N, Poly rC.dG18 template-primer, dGTP substrate, 25°C",0.02 ± 0.002 s⁻¹
same,KmdGTP,HIV-1 RT M184V [8]; Poly rC.dG18 template-primer,8.0 ± 2.2 µM
same,Kcat,HIV-1 RT M184V [8]; [16],0.08 ± 0.011 s⁻¹
Cc1cn([C@H]2CC[C@@H](COP(=O)(O)OP(=O)(O)OP(=O)(O)O)O2)c(=O)[nH]c1=O [ddTTP],Ki,HIV-1 RT Q91N+M184V [9]; [17],12 nM
same,IC50,HIV-1 RT Q91N+M184V [9]; [17],36 nM
same,Ki,HIV-1 RT M184V [10]; [17],18 nM
same,IC50,HIV-1 RT M184V [10]; [17],69 nM
same,Ki,HIV-1 RT Q91N [11]; [17],62 nM
same,IC50,HIV-1 RT Q91N [11]; [17],150 nM
same,Ki,wild type HIV-1 RT [12]; [17],4 nM
same,IC50,wild type HIV-1 RT [12]; [17],17 nM
same,Ki,HIV-1 RT Q91A+M184V [13]; [17],45 nM
same,IC50,HIV-1 RT Q91A+M184V [13]; [17],57 nM
same,Ki,HIV-1 RT Q91A [14]; [17],76 nM
same,IC50,HIV-1 RT Q91A [14]; [17],101 nM
Nc1nc2c(ncn2[C@H]2CC[C@@H](COP(=O)(O)OP(=O)(O)OP(=O)(O)O)O2)c(=O)[nH]1 [ddGTP],Ki,HIV-1 RT Q91N+M184V [9]; [18],130 nM
same,IC50,HIV-1 RT Q91N+M184V [9]; [18],285 nM
same,Ki,HIV-1 RT M184V [10]; [18],403 nM
same,IC50,HIV-1 RT M184V [10]; [18],900 nM
same,Ki,HIV-1 RT Q91N [11]; [18],476 nM
same,IC50,HIV-1 RT Q91N [11]; [18],1090 nM
same,Ki,wild type HIV-1 RT [12]; [18],112 nM
same,IC50,wild type HIV-1 RT [12]; [18],308 nM
same,Ki,HIV-1 RT Q91A+M184V [13]; [18],418 nM
same,IC50,HIV-1 RT Q91A+M184V [13]; [18],491 nM
same,Ki,HIV-1 RT Q91A [14]; [18],885 nM
same,IC50,HIV-1 RT Q91A [14]; [18],1240 nM
